Measured values from different studies.
Protocols differ between the studies behind these lines.
Target: Tyrosine-protein kinase Lck (LCK, Homo sapiens, UniProt P06239)

Compound	assay	conditions	quantity	result
CN1CCN(C(=O)c2ccc(NC(=O)Nc3ccc(N(C)c4ccnc(Nc5ccc(CS(C)(=O)=O)cc5)n4)cc3)cc2)CC1	binding, competition with immobilised ligand	1 µM	remaining binding	85%
C#Cc1cnc(Nc2ccc(CO)nc2)nc1Nc1ccccc1S(C)(=O)=NC#N (stereo not shown)	enzyme activity, inhibitor	1 µM	remaining activity	12.7%
C#Cc1cc(-c2cc(Nc3nc(N[C@@H](C)c4ccc(F)cn4)ncc3Cl)n[nH]2)ccc1C=O	enzyme activity, inhibitor	0.2 µM	inhibition	78.9%
CNC(=O)c1ccccc1Nc1nc(Nc2ccc(CO)nc2)ncc1Cl	enzyme activity, inhibitor	1 µM	remaining activity	3.38%
C1=C/COCc2cc(ccc2OCCN2CCCC2)Nc2nccc(n2)-c2cccc(c2)COC/1	binding	0.1 µM	remaining binding	53%
CC#CC(=O)N1CCC[C@H]1c1nc(-c2ccc(C(=O)Nc3ccccn3)cc2)c2c(N)nccn12	enzyme activity, inhibitor	1 µM	inhibition	10%
CCCCC(=O)Nc1ccc(-c2ccc3ncn(CCC)c(=O)c3c2)cn1	binding, competition with immobilised ligand	0.5 µM	remaining binding	100%
C#Cc1cnc(Nc2ccc(CO)cc2)nc1Nc1ccccc1C(=O)NC	enzyme activity, inhibitor	1 µM	remaining activity	2.4%
C[C@H]1CC[C@H](n2c3cnccc3c3cnc(Nc4ccc5c(n4)CCN(C(=O)CO)C5)nc32)CC1	binding, competition with immobilised ligand	1 µM	remaining binding	49%
C=CC(=O)N1CCC[C@@H](n2nc(-c3ccc(Oc4ccccc4)cc3)c3c(N)ncnc32)C1	enzyme activity, inhibitor	1 µM	inhibition	99%
